The test system of data set [1] is Leishmania amazonensis. Briefly: Antileishmanial activity against promastigote stage of Leishmania amazonensis MPRO/BR/1972/M1841-LV-79 assessed as parasite growth inhibition after 72 hrs by MTT assay. In kind it is functional, organism-based. As to conditions: MPRO/BR/1972/M1841-LV-79, 72 h. A digest of the protocol: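 Promastigotes at 1 × 10^7/mL in LIT + 10% FBS were exposed 72 h at 28 °C to ten concentrations, 0.5–100 µM (final DMSO 0.1%). Viability was read by MTT, with formazan dissolved in SDS-HCl and absorbance at 570 nm. Run in triplicate; IC50 from nonlinear regression.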

The test system of data set [2] is Leishmania amazonensis. The data set can be described thus: Antileishmanial activity against Leishmania amazonensis MPRO/BR/1972/M1841-LV-79 amastigotes infected in mouse peritoneal macrophages assessed as parasite growth inhibition after 24 hrs by Giemsa staining-based microscopic method. In kind it is functional, organism-based. The note with it: MPRO/BR/1972/M1841-LV-79, 24 h. A digest of the protocol:
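Peritoneal macrophages (3 × 10^5/well on coverslips, RPMI 1640 + 10% FBS) adhered 4 h at 37 °C, 5% CO2, then infected with stationary-phase promastigotes at 5:1 for 4 h. After washing, cells were cultured 18 h, then treated 24 h with compounds or reference drugs. Cells were methanol-fixed and Giemsa-stained. Infection index = % infected macrophages × mean amastigotes per infected cell. IC50 was fitted by regression.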

Data set [3] in a line: Cytotoxicity against mouse peritoneal macrophages assessed as decrease in cell viability after 24 hrs by MTT assay. In kind it is cell-based, Peritoneal macrophage. In a few lines: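 Peritoneal macrophages (1 × 10^5/well) in RPMI 1640 with 10% FBS, 25 mM HEPES and 2 mM L-glutamine were pre-incubated 4 h. They were then exposed to compounds for 24 h at 37 °C, 5% CO2. Viability was read by MTT; CC50 determined.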
(In general: Formazan colour is commonly taken as a measure of viable cells.)

The nature of data set [4]: Safety index, ratio of CC50 for mouse peritoneal macrophage to IC50 for promastigote stage of Leishmania amazonensis MPRO/BR/1972/M1841-LV-79. In kind it is toxicity. As to conditions: read-out: Ratio CC50/IC50.
A short description of data set [5]: Safety index, ratio of CC50 for mouse peritoneal macrophages to IC50 for Leishmania amazonensis MPRO/BR/1972/M1841-LV-79 amastigotes infected in mouse peritoneal macrophages. In kind it is toxicity. The note with it: read-out: Ratio CC50/IC50.
The test system of data set [6] is Leishmania amazonensis. Briefly: Antileishmanial activity against promastigote stage of Leishmania amazonensis MPRO/BR/1972/M1841-LV-79 infected in Balb/c mouse assessed as reduction in parasitic load at 2 mg/kg, ip administered once daily for 15 days by limiting dilution method relative to control. In kind it is functional. Set-up: scale not given: the % may be the effect or the level left. A digest of the protocol:
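Footpad-infected female BALB/c mice (1 × 10^7 parasites/mL promastigotes; 5 per group) were treated from six weeks post-infection. Dosing was daily ip for 15 days: 0.13 or 0.25 mg/kg/day (PBS, 0.1% DMSO), AmpB 2 mg/kg/day, or PBS vehicle. Skin-lesion parasite burden was quantified after treatment by limiting dilution and compared with untreated infected mice. Data are mean ± SD.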

The test system of data set [7] is Leishmania amazonensis. Briefly: Antileishmanial activity against Leishmania amazonensis MPRO/BR/1972/M1841-LV-79 amastigotes infected in mouse peritoneal macrophages assessed as reduction in number of intracellular amastigotes at 25 uM after 72 hrs by Giemsa staining-based microscopic method relative to control. In kind it is functional. Set-up: scale not given: the % may be the effect or the level left. A digest of the protocol: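 Infected peritoneal macrophages were treated with 25 µM of each compound, pentamidine or AmpB for 72 h. The infection index (% infected macrophages × amastigotes per infected macrophage) was compared with untreated infected cells. Data are given as mean ± SD.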

Data set [8] deals with Leishmania amazonensis. The data set can be described thus: Antileishmanial activity against promastigote stage of Leishmania amazonensis MPRO/BR/1972/M1841-LV-79 infected in Balb/c mouse assessed as reduction in volume of foot lesions at 2 mg/kg, ip administered once daily for 15 days measured every 5 days during compound dosing by caliper method. In kind it is functional, organism-based. A digest of the protocol: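 Infected BALB/c mice (5 per group) were dosed daily ip for 15 days, starting six weeks after footpad inoculation: 0.13 or 0.25 mg/kg/day, AmpB 2 mg/kg/day, or PBS. Foot lesion thickness was measured with a dial caliper every 5 days.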

Data set [9] in a line: Toxicity in Balb/c mouse infected with promastigote stage of Leishmania amazonensis MPRO/BR/1972/M1841-LV-79 assessed as change in body weight at 2 mg/kg, ip administered once daily for 15 days measured during compound dosing. In kind it is organism-based. The note with it: in vivo, 360 h.
The test system of data set [10] is Leishmania amazonensis. Briefly: Antileishmanial activity against promastigote stage of Leishmania amazonensis MPRO/BR/1972/M1841-LV-79 infected in Balb/c mouse assessed as increase in plasma bilirubin level at 2 mg/kg, ip administered once daily for 15 days measured during compound dosing. In kind it is functional, organism-based.
Data set [11] can be described thus: Renal toxicity in Balb/c mouse infected with promastigote stage of Leishmania amazonensis MPRO/BR/1972/M1841-LV-79 assessed as change in plasma creatinine level at 2 mg/kg, ip administered once daily for 15 days measured post-last dose. In kind it is organism-based. The note with it: in vivo, 360 h. A digest of the protocol: (§1)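 Female BALB/c mice (4 weeks old, 5 per group) were infected in the left hind footpad with 1 × 10^7 parasites/mL of infective promastigotes. After six weeks they received daily ip doses for 15 days: 0.13 or 0.25 mg/kg/day (from DMSO stock in PBS, 0.1% DMSO), AmpB 2 mg/kg/day in sterile water, or PBS. Controls were untreated infected and uninfected mice. At end of treatment, plasma bilirubin, AST, ALT, ALP, urea and creatinine were measured with commercial kits.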

Data set [12] is described as follows: Renal toxicity in Balb/c mouse infected with promastigote stage of Leishmania amazonensis MPRO/BR/1972/M1841-LV-79 assessed as change in plasma urea level at 2 mg/kg, ip administered once daily for 15 days measured post-last dose. In kind it is organism-based. The note with it: in vivo, 360 h. In a few lines: as §1
Data set [13] concerns Leishmania amazonensis. The data set can be described thus: Antileishmanial activity against promastigote stage of Leishmania amazonensis MPRO/BR/1972/M1841-LV-79 infected in Balb/c mouse assessed as decrease in plasma alkaline phosphatase level at 2 mg/kg, ip administered once daily for 15 days measured post-last dose. In kind it is organism-based. As to conditions: in vivo, 360 h. A digest of the protocol: as §1

Data set [14] relates to Leishmania amazonensis. Briefly: Antileishmanial activity against promastigote stage of Leishmania amazonensis MPRO/BR/1972/M1841-LV-79 infected in Balb/c mouse assessed as decrease in plasma aspartate aminotransferase level at 2 mg/kg, ip administered once daily for 15 days measured post-last dose. In kind it is functional, organism-based. In a few lines:
as §1

The test system of data set [15] is Leishmania amazonensis. The data set can be described thus: Antileishmanial activity against promastigote stage of Leishmania amazonensis MPRO/BR/1972/M1841-LV-79 infected in Balb/c mouse assessed as decrease in plasma alanine aminotransferase level at 2 mg/kg, ip administered once daily for 15 days measured post-last dose. In kind it is functional, organism-based. A digest of the protocol:
as §1

The source made the active and inactive calls. The calls are words filed in the database; no cut-off is given here.

The term IC50 denotes the concentration needed to halve the response being measured. What is called CC50 is the concentration giving 50% cytotoxicity. `C[C@@H]1[C@H](O)[C@@H](C)/C=C/C=C/C=C/C=C/C=C/C=C/C=C/[C@H](O[C@@H]2O[C@H](C)[C@@H](O)[C@H](N)[C@@H]2O)C[C@@H]2O[C@](O)(C[C@@H](O)C[C@@H](O)[C@H](O)CC[C@@H](O)C[C@@H](O)CC(=O)O[C@H]1C)C[C@H](O)[C@H]2C(=O)O` [AMPHOTERICIN B]: the IC50 in the data set with Leishmania amazonensis [1] was 3.2 µM; in the data set with Leishmania amazonensis [2], 4.92 µM. Moreover, the CC50 at 24 h in data set [3] was 23.1 µM. Also, the selectivity ratio was determined as 7.2 in data set [4] and 4.7 in [5]. The Activity with Leishmania amazonensis [6] was 41%; in the data set on Leishmania amazonensis [7], 84%; in [9], “Non-Toxic”; in data set [11], “Non-Toxic”; in data set [12] it was “Non-Toxic”; in the data set on Leishmania amazonensis [13], “Active”. The result in the data set with Leishmania amazonensis [8], in the data set with Leishmania amazonensis [10], in the data set with Leishmania amazonensis [14] and in the data set with Leishmania amazonensis [15] was Active.
